Data set [1] addresses T1, Renin (Homo sapiens, UniProt P00797).
T1 sequence (P00797 whole entry): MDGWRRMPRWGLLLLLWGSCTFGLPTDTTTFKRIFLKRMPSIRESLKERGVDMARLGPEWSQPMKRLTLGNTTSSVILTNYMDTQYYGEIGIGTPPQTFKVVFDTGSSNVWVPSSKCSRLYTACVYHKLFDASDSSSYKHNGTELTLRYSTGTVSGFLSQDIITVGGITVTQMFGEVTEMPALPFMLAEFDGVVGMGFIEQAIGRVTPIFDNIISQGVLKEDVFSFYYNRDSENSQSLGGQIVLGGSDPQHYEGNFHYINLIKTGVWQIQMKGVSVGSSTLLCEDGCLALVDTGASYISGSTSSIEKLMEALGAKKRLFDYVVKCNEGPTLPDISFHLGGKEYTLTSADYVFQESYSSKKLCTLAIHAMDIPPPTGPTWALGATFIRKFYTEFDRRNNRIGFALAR
As to the kind of experiment: Inhibition of human purified renin.

Data set [2] has as its target T2, Renin (Macaca fascicularis, UniProt Q6DLS0).
T2 sequence (Q6DLS0 whole entry): T1 sequence (P00797 whole entry) with T68A, I214L, S235A
As to the kind of experiment: Inhibition of renin in cynomolgus monkey plasma.

Data set [3] is described as follows: Metabolic stability in cynomolgus monkey liver microsomes assessed as compound remaining at 1 uM incubated with NADPH generating system measured after 30 mins. Type of data set: ADME, Macaca fascicularis, Microsome. The note with it: read-out: Stability. A digest of the protocol: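 Monkey liver microsome stability, high-throughput in-house format: compound incubated at […] with an NADPH-generating system and 0.5 mg/mL microsomal protein at 37 °C.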
Background: Microsomes from liver hold many membrane-bound enzymes, among them those of drug oxidation.

The nature of data set [4]: AUC (0 to 24 hrs) in cynomolgus monkey at 10 mg/kg, po. As to conditions: plasma.
Data set [5] can be described thus: Oral bioavailability in cynomolgus monkey at 10 mg/kg. Type of data set: ADME, organism-based, Macaca fascicularis. The note with it: in vivo.
The nature of data set [6]: Clearance in cynomolgus monkey at 1 mg/kg, iv. Type of data set: ADME, organism-based, Macaca fascicularis. The arrangement: dose 1 mg/kg, route intravenous. As to conditions: in vivo.
Data set [7] can be described thus: Half life in cynomolgus monkey at 1 mg/kg, iv. Details: dose 1 mg/kg, route intravenous. Type of data set: ADME, organism-based, Macaca fascicularis. The note with it: in vivo.
Data set [8] in a line: Volume of distribution at steady state in cynomolgus monkey at 1 mg/kg, iv. The class given is ADME, organism-based, Macaca fascicularis. The arrangement: dose 1 mg/kg, route intravenous. The note with it: in vivo, read-out: Vdss.
A short description of data set [9]: Cmax in cynomolgus monkey at 10 mg/kg, po. The note with it: in vivo. The arrangement: dose 10 mg/kg, route oral. The class given is ADME, organism-based, Macaca fascicularis.

Substitutions are numbered along the chain they refer to.

Usually IC50 stands for the point on the concentration scale where inhibition reaches its midpoint. As a reminder, the AUC(0-t) is exposure summed from dosing to a finite time, without extrapolation to infinity. The bioavailability is dose-corrected exposure relative to a reference, in per cent. By clearance is commonly meant the rate of elimination divided by the concentration. As a reminder, the half-life is the time in which the quantity being followed falls by half. Usually Cmax stands for the highest concentration seen after dosing.

As to `CC(C)[C@H](C[C@H](O)[C@@H](N)CN1CC(=O)N(c2ccccc2F)CC1(C)C)C(=O)NCC(C)(C)C(N)=O`, the half-inhibitory concentration (IC50) in [1] was determined as 2.2 nM; in data set [2], 30 nM.
The corresponding values for `COCOc1ccccc1N1CC(C)(C)N(C[C@H](N)[C@@H](O)C[C@H](C(=O)NCC(C)(C)C(N)=O)C(C)C)CC1=O` are 1.4 nM and 6.4 nM.
The corresponding values for `CC(C)[C@H](C[C@H](O)[C@@H](N)CN1CC(=O)N(c2cc(Cl)ccc2Cl)CC1(C)C)C(=O)NCC(C)(C)C(N)=O` are 2.1 nM and 28 nM.
The corresponding values for `COCCOc1ccccc1N1CC(C)(C)N(C[C@H](N)[C@@H](O)C[C@H](C(=O)NCC(C)(C)C(N)=O)C(C)C)CC1=O` are 1.7 nM and 9.8 nM.
For the molecule `CCCCNC(=O)[C@@H](C[C@H](O)[C@@H](N)CN1CC(=O)N(c2cc(F)ccc2Cl)CC1(C)C)C(C)C.O=C(O)/C=C/C(=O)O`, the figures for the IC50 in data set [1] and in [2] were 2 nM and 25 nM, respectively. In addition, the remaining at 0.5 h, 1 µM in data set [3] turned out to be 52.2%. In [4], this molecule gave an AUC(0-t) at 24 h of 2110 ng·h/mL. In data set [5], this molecule yielded a bioavailability of 18.5%. In [6], the clearance came out at 14.7 mL/min/kg. In addition, in [7], the half-life was 10.8 h. Further, the Vd in data set [8] worked out at 16.3 L/kg. In [9], this molecule displayed a Cmax of 576 ng/mL.
Consider `CC(C)[C@H](C[C@H](O)[C@@H](N)CN1CC(=O)N(c2cccc(F)c2)CC1(C)C)C(=O)NCC(C)(C)C(N)=O`, for which the values for the IC50 in data set [1] and in [2] were 3 nM and 23 nM, respectively.
For `COCCCOc1ccccc1C1CCN(CC(N)C(O)CC(C(=O)NCC(C)(C)C(N)=O)C(C)C)CC1` (racemic) the same measures were 370 nM and 12500 nM.
Turning to `CC(C)[C@H](C[C@H](O)[C@@H](N)CN1CC(=O)N(c2c(F)cccc2F)CC1(C)C)C(=O)NCC(C)(C)C(N)=O`, the IC50 in data set [1] amounted to 2.4 nM; in [2], 12 nM.
Turning to `CC(C)[C@H](C[C@H](O)[C@@H](N)CN1CC(=O)N(c2ccccc2Cl)CC1(C)C)C(=O)NC1CCCCC1`, the IC50 was 1 nM in [1] and 11 nM in data set [2]. For the same molecule, in data set [3], the remaining at 0.5 h, 1 µM was 17.5%.
The corresponding values for `CC[C@H](C)CNC(=O)[C@@H](C[C@H](O)[C@@H](N)CN1CC(=O)N(c2cc(F)ccc2Cl)CC1(C)C)C(C)C` are 1.4 nM, 8 nM and 1.9%.
As for `CC(C)[C@H](C[C@H](O)[C@@H](N)CN1CC(=O)N(c2cc(F)ccc2Cl)CC1(C)C)C(=O)NCC(C)(C)C(N)=O`, the values for the IC50 in [1] and in data set [2] were 2.1 nM and 7 nM, respectively.
In the case of `COCCCOc1ccccc1N1CCN(CC(N)C(O)CC(C(=O)NCC(C)(C)C(N)=O)C(C)C)CC1=O` (racemic), the IC50 in [2] was found to be 2800 nM.
The molecule `CC(C)[C@H](C[C@H](O)[C@@H](N)CN1CC(=O)N(c2ccccc2Cl)CC1(C)C)C(=O)NCC(C)(C)C(N)=O` yielded an IC50 in [2] of 7 nM.
On to `CC(C)[C@H](C[C@H](O)[C@@H](N)CN1CC(=O)N(c2ccccc2)CC1(C)C)C(=O)NCC(C)(C)C(N)=O`, for which the values for the IC50 in [1] and in data set [2] were 3.1 nM and 49 nM, respectively.
For `COCCCOc1ccccc1N1CC(C)(C)N(CC(N)C(O)CC(C(=O)NCC(C)(C)C(N)=O)C(C)C)CC1=O` (racemic) the same measures were 3.3 nM and 10 nM.
Take `COCCCOc1ccccc1N1CCN(CC(N)C(O)CC(C(=O)NCC(C)(C)C(N)=O)C(C)C)C(C)(C)C1=O` (racemic): the half-inhibitory concentration (IC50) in data set [1] is 170 nM; in data set [2], 875 nM.
The corresponding values for `COc1ccc(Cl)c(N2CC(C)(C)N(C[C@H](N)[C@@H](O)C[C@H](C(=O)NCC(C)(C)C(N)=O)C(C)C)CC2=O)c1` are 2.4 nM and 33 nM.
For `COCCCOc1cccc(N2CCN(CC(N)C(O)CC(C(=O)NCC(C)(C)C(N)=O)C(C)C)CC2=O)c1` (racemic) the same measures were 400 nM and 3000 nM.
Take `CC(C)[C@H](C[C@H](O)[C@@H](N)CN1CC(=O)N(c2cccc(F)c2F)CC1(C)C)C(=O)NCC(C)(C)C(N)=O`: the IC50 in data set [1] came out at 2 nM; in data set [2] it was 11 nM.
For `CC(C)[C@H](C[C@H](O)[C@@H](N)CN1CC(=O)N(c2cc(F)ccc2F)CC1(C)C)C(=O)NCC(C)(C)C(N)=O` the same measures were 2 nM and 30 nM.
On to `CC(C)[C@H](C[C@H](O)[C@@H](N)CN1CC(=O)N(c2cc(F)ccc2Cl)CC1(C)C)C(=O)NC1CCCCC1`, for which the IC50 in [1] stood at 1.9 nM; in data set [2], 5 nM. Further, the remaining at 0.5 h, 1 µM in [3] is 38%.
Regarding `CC(C)[C@H](C[C@H](O)[C@@H](N)CN1CC(=O)N(c2cc(F)cc(F)c2)CC1(C)C)C(=O)NCC(C)(C)C(N)=O`, the IC50 in data set [1] was 5.5 nM; in data set [2] it was 90 nM.
For `COc1cccc(N2CC(C)(C)N(C[C@H](N)[C@@H](O)C[C@H](C(=O)NCC(C)(C)C(N)=O)C(C)C)CC2=O)c1` the same measures were 4.2 nM and 58 nM.
Consider `CCCCNC(=O)[C@@H](C[C@H](O)[C@@H](N)CN1CC(=O)N(c2ccccc2Cl)CC1(C)C)C(C)C`, for which the IC50 in [1] was found to be 1 nM; in data set [2], 9 nM. In addition, the remaining at 0.5 h, 1 µM in data set [3] was found to be 39.2%.
For `Cc1ccccc1N1CC(C)(C)N(C[C@H](N)[C@@H](O)C[C@H](C(=O)NCC(C)(C)C(N)=O)C(C)C)CC1=O`, the 50% inhibitory concentration (IC50) in data set [1] stood at 1.7 nM; in data set [2], 24 nM.
The corresponding values for `COc1ccccc1N1CC(C)(C)N(C[C@H](N)[C@@H](O)C[C@H](C(=O)NCC(C)(C)C(N)=O)C(C)C)CC1=O` are 1.9 nM and 19 nM.
`CC[C@H](C)CNC(=O)[C@@H](C[C@H](O)[C@@H](N)CN1CC(=O)N(c2ccccc2Cl)CC1(C)C)C(C)C`: the results for the IC50 in data set [1] and in data set [2] were 1 nM and 2 nM, respectively. Besides, the remaining at 0.5 h, 1 µM in [3] is 8.4%.
For `CC(C)[C@H](C[C@H](O)[C@@H](N)CN1CC(=O)N(c2cccc(Cl)c2)CC1(C)C)C(=O)NCC(C)(C)C(N)=O`, the IC50 in data set [1] is 2.1 nM; in [2], 25 nM.
`COCCCOc1ccccc1N1CC(C)(C)N(C[C@H](N)[C@@H](O)C[C@H](C(=O)NCC(C)(C)C(N)=O)C(C)C)CC1=O`: the IC50 amounted to 1.2 nM in data set [1] and 5.3 nM in [2].
